TLR9-MyD88 block: inhibitors of TLR9-MyD88 association in cells, primary screen, cell-based, CHO, BLA complementation, fluorescence; Toll-like receptor 9 (Homo sapiens) + Myeloid differentiation primary response protein …; CCF4 FRET ratio; inhibition, % at 4.98 µM; 0.21% of 340,000 active; AID 504734, 2011;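 active = inhibition above the mean over all tested compounds plus 3 SD, cut at about 21% in these data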
NOD2-RIPK2 inh: NOD2-RIPK2 binding disruptors in cells, primary screen, fluorescence, CHO cells, BLA complementation | Receptor-interacting serine/threonine-protein kinase 2 (Homo sapiens), O43353 | inhibition, % at 4.98 µM | CCF4 ratio | 0.38% of 360,000 active; in the data active = inhibition above about 21%
TLR4-MyD88 BLA: inhibitors of TLR4-MyD88 association in cells, primary screen, cell-based, HeLa CL3-4, BLA complementation, FRET ratio | inhibition, % at 8.4 µM | HeLa CL3-4 TLR4/MyD88 BLA complementation | AID 861, 2007 | Toll-like receptor 4 (Homo sapiens) + Myeloid differentiation primary response protein … | 0.18% of 200,000 active; in the data active = inhibition above about 25%
MC4R antagonist: MC4R antagonists of cAMP signaling, primary screen, cell-based, TR-FRET, antagonist arm of biased-ligand search; Melanocortin receptor 4 (Homo sapiens), P32245; MC4R-expressing cells, MTII-stimulated cAMP, LANCE TR-FRET; inhibition, % at 6.5 µM; 0.48% of 360,000 active;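 active = inhibition above its plate's cutoff, the mean of tested wells on that plate plus 3 SD, cut at about 29% in these data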
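material = U2OS cells stably expressing human melanocortin 4 receptor (MC4R) | also added = Melanotan II challenge | dosing = single nominal compound dose of 6.5 µM | detection = TR-FRET with Eu-cAMP and labeled anti-cAMP, 671 nm | replication = singlicate | timing = compound 30 min, challenge 1 h, detection 1 h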
MC4R ag barr: MC4R agonists recruiting beta-arrestin, primary screen, cell-based, luminescence, agonist arm of biased-ligand search; Melanocortin receptor 4 (Homo sapiens), P32245; U2OS MC4R beta-arrestin complementation; percent of melanotan II response, DMSO zero; activation, % at 8.9 µM; 0.98% of 360,000 active;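 active = activation above a per-plate cutoff, the mean activation of sample wells on that plate plus 3 SD, cut at about 8% in these data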
MC4R barr conf: MC4R beta-arrestin agonists, retest, confirmation, cell-based, luminescence, U2OS; shares compounds with MC4R ag barr; U2OS MC4R beta-arrestin recruitment; scaled DMSO 0%, Melanotan II 100%; activation, % at 8.9 µM; 31% of 2,400 active;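 active = mean activation across replicates above the hit cutoff set in the earlier primary screen, cut at about 8% in these data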
MOR-DOR barr ag: agonists of MOR-DOR heterodimerization, counter-screen for MC4R biased agonist project, cell-based, luminescence; U2OS PathHunter beta-arrestin, beta-gal luminescence; percent of deltorphin B response, DMSO zero; 5.8% of 2,400 active; shares compounds with MC4R ag barr; activation, % at 9.2 µM;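 active = mean activation across replicates exceeds the hit threshold derived in the earlier primary screen, cut at about 18% in these data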
Target sequence (P35372 whole entry, looked up): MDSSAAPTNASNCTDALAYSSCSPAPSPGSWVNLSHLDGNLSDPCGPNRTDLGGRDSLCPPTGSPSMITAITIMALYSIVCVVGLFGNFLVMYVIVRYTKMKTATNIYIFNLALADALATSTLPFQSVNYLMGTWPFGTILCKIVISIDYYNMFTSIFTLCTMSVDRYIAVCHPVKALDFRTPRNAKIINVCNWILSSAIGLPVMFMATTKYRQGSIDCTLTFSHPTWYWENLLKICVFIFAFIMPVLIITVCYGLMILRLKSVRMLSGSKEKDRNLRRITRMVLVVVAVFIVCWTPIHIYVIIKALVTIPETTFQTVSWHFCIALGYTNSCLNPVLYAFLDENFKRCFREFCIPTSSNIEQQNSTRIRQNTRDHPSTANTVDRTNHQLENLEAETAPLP
Target sequence (P41143 whole entry, looked up): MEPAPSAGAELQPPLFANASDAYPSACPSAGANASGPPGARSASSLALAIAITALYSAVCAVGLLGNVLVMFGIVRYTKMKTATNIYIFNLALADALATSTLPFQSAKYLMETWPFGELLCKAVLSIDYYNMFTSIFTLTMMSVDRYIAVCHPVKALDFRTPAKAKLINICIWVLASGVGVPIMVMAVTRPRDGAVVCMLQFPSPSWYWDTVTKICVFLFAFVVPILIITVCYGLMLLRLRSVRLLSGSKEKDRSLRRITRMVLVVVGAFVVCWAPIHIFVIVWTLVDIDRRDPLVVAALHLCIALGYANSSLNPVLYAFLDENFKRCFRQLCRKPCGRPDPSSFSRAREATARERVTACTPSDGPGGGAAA
Large screens that a line does not name were inactive (follow-up assays come after a bar, where shown); ! = not active in a repeat. Compounds with a hit are over-represented: about 1.8% of the library has one in this group of screens.

CCC(=O)OCCNc1cc(SCCC(=O)OC)c2nonc2c1[N+](=O)[O-]	none
Cc1ccc(S(=O)(=O)NC[C@H]2O[C@@H](n3ccc(N)nc3=O)[C@H](O)[C@@H]2O)s1	none (no result: TLR4-MyD88 BLA)
COc1ccccc1Nc1nnc(SCC(=O)Nc2cc(C)on2)s1	MC4R ag barr 30 | MC4R barr conf inactive | MOR-DOR barr ag inactive
Cc1c(C(=O)N/N=C/c2cccs2)nnn1-c1nonc1N	none (no result: TLR4-MyD88 BLA)
Cc1ccccc1OCC(=O)Nc1sc2c(c1C#N)CCC2	MC4R ag barr 17 | MC4R barr conf inactive | MOR-DOR barr ag inactive
Brc1ccc(Nc2nc(-c3cccnc3)cs2)cc1	none
CCCCn1nnnc1C(c1ccccc1)N1CCN(CCN2CCOCC2)CC1 (centres undefined)	none (no result: TLR9-MyD88 block, TLR4-MyD88 BLA, MC4R antagonist, MC4R ag barr)
Cc1nn(-c2ccccc2)nc1C(=O)Nc1ccc2[nH]ncc2c1	MC4R ag barr 23 (no result: TLR4-MyD88 BLA) | MC4R barr conf 13 | MOR-DOR barr ag inactive
CC1(C)CC(=O)C2=C(C1)NC(Nc1nc3ccccc3o1)=NC2c1ccccn1 (centres undefined)	none
CC1(C)CC(N=c2cc(-c3ccccc3)oc3ccc(Cl)cc23)CC(C)(C)N1	MC4R ag barr 24 | MC4R barr conf inactive | MOR-DOR barr ag inactive
COc1ccc(NC(=O)N(C)C[C@H]2Oc3cc(Br)ccc3S(=O)(=O)N([C@H](C)CO)C[C@@H]2C)cc1	none (no result: TLR4-MyD88 BLA)
COc1ccc(-c2csc(NC(=O)c3ccccc3NS(=O)(=O)c3ccc(F)c(F)c3)n2)cc1	MC4R ag barr 15 | MC4R barr conf inactive | MOR-DOR barr ag inactive
COc1ccc(NC(=O)c2ccccc2NC(=O)CSc2ccccc2)cc1	MC4R ag barr 13 | MC4R barr conf inactive | MOR-DOR barr ag inactive
COC(=O)COc1ccc2oc(=O)cc(-c3cc4ccccc4o3)c2c1	MC4R ag barr 16 (no result: TLR4-MyD88 BLA) | MC4R barr conf inactive | MOR-DOR barr ag inactive
CNS(=O)(=O)c1cc(N(C)S(=O)(=O)c2ccc(C)cc2)c(C)cc1C	none
O=C(COc1ccc2ccccc2c1)Nc1nc2ccccc2[nH]1	MC4R ag barr 10 | MC4R barr conf inactive | MOR-DOR barr ag inactive
COc1cc(C2NC(=O)CCC2[N+](=O)[O-])cc(OC)c1OC (centres undefined)	none (no result: TLR4-MyD88 BLA)
CSc1ccc2c(c1)C(N1CCN(C)CC1)Cc1ccccc1S2 (centres undefined)	MC4R ag barr 11! (no result: TLR4-MyD88 BLA) | MC4R barr conf inactive | MOR-DOR barr ag inactive
N#Cc1c(NC(=O)CSc2nnc(-c3ccccc3)o2)sc2c1CCCC2	MC4R ag barr 23 | MC4R barr conf inactive | MOR-DOR barr ag inactive
CC(=O)c1cccc(NS(=O)(=O)c2ccc(N/C=C\C(=O)c3ccc(C)cc3)cc2)c1	MC4R ag barr 30 | MC4R barr conf inactive | MOR-DOR barr ag inactive
O=C(CSc1ccc(Cl)cc1)NC1CCCc2ccccc21 (centres undefined)	MC4R ag barr 11 | MC4R barr conf inactive | MOR-DOR barr ag inactive
N#Cc1ccsc1NC(=O)COC(=O)c1ccc2ccccc2c1	MC4R ag barr 17.1 | MC4R barr conf inactive | MOR-DOR barr ag inactive
Oc1[nH]c2ccccc2c1N=Nc1ccccn1	none (no result: TLR4-MyD88 BLA)
Cc1ccc(C)c(OCCC(=O)OCC(=O)NCCNC(=O)COC(=O)CCOc2cc(C)ccc2C)c1	MC4R ag barr 10.6 (no result: TLR4-MyD88 BLA) | MC4R barr conf inactive | MOR-DOR barr ag inactive
Cc1ccc(OCC(=O)Nc2ccc(NC(=O)c3ccco3)cc2)c(C)c1	MC4R ag barr 18.4 (no result: TLR4-MyD88 BLA) | MC4R barr conf inactive | MOR-DOR barr ag inactive
COc1ccc(NC(=O)Nc2nc(C(N)Cc3ccc(C(F)(F)F)cc3)cs2)cc1 (centres undefined)	MC4R ag barr 33 (no result: TLR9-MyD88 block, TLR4-MyD88 BLA) | MC4R barr conf 28 | MOR-DOR barr ag inactive
CN1CCN(CCCNC(=O)c2ccc(/C=C3/Sc4ccccc4N(Cc4cccc(Cl)c4)C3=O)cc2)CC1	MC4R ag barr 10 | MC4R barr conf 16 | MOR-DOR barr ag inactive
COC(=O)c1cc(Nc2cc(C)c3c(O)cccc3n2)cc(C(=O)OC)c1	MC4R ag barr 12 (no result: TLR4-MyD88 BLA) | MC4R barr conf inactive | MOR-DOR barr ag inactive
Cc1ccsc1C(=O)OCC(=O)NCc1cccs1	none (no result: TLR4-MyD88 BLA)
O=C(Nc1nnc([C@@H]2C[C@H](O)[C@@H](CO)O2)s1)c1cccc(Cl)c1	none (no result: TLR9-MyD88 block, TLR4-MyD88 BLA)
CN(C)S(=O)(=O)c1ccc2[nH]cc(/C=C/c3nc4ccccc4c(=O)n3-c3ccccc3)c2c1	MC4R ag barr 12.6 | MC4R barr conf 9.2 | MOR-DOR barr ag inactive
O=C1Nc2ccccc2N(C(=O)c2ccc3ccccc3c2)C1c1nc2ccccc2[nH]1 (centres undefined)	none (no result: TLR9-MyD88 block, TLR4-MyD88 BLA, MC4R antagonist, MC4R ag barr)
S=c1[nH]cc(-c2ccc(Cl)cc2)n1Cc1ccccc1	MC4R ag barr 19 (no result: TLR4-MyD88 BLA) | MC4R barr conf inactive | MOR-DOR barr ag inactive
O=C(O)CSc1cc(C(F)(F)F)nc(-c2ccccn2)n1	none
CCCCc1nc2sc3c(=O)[nH]c(=S)[nH]c3c2c2c1CCC2	none (no result: TLR4-MyD88 BLA)
O=C(COc1ccc(Cl)cc1)NNC(=O)c1ccc2c(=O)n3c(nc2c1)CCC3	none (no result: TLR4-MyD88 BLA)
O=c1[nH]c(Cn2nnc(-c3ccccc3)n2)nc2scc(-c3ccccc3)c12	MC4R ag barr 12 | MC4R barr conf inactive | MOR-DOR barr ag inactive
CC(=O)Nc1ccc(NC2=C(Cl)C(=O)c3ccccc3C2=O)cc1	none (no result: TLR9-MyD88 block, NOD2-RIPK2 inh, MC4R antagonist, MC4R ag barr)
CS(=O)(=O)c1ccc2nc(NC(=O)c3ccc(NS(=O)(=O)c4ccc(F)c(F)c4)cc3)sc2c1	none (no result: TLR4-MyD88 BLA)
CN1CCN(c2cc(N3CCc4ccccc4C3)c(F)cc2[N+](=O)[O-])CC1	MC4R ag barr 14.5 | MC4R barr conf 10.8 | MOR-DOR barr ag inactive
O=C(NN=Cc1ccc2c(c1)CCC2)c1cccc([N+](=O)[O-])c1	MC4R ag barr 22 (no result: TLR4-MyD88 BLA) | MC4R barr conf 13 | MOR-DOR barr ag inactive
O=c1[nH]c(CN2CCN(Cc3ccccc3)CC2)nc2scc(-c3ccccc3)c12	none (no result: TLR4-MyD88 BLA)
CCCNC(=O)C1(C)CCN(Cc2csc3ccccc23)C1 (centres undefined)	none (no result: TLR9-MyD88 block, TLR4-MyD88 BLA)
CSCCC(NS(=O)(=O)c1ccc(Cl)cc1)C(=O)OCC(=O)c1c(C)[nH]c2ccccc12 (centres undefined)	MC4R ag barr 12 | MC4R barr conf inactive | MOR-DOR barr ag inactive
COc1ccc(OC)c(NC(=O)COC(=O)c2cc3c(s2)CCC3)c1	MC4R ag barr 20 | MC4R barr conf inactive | MOR-DOR barr ag inactive
COc1ccc(-c2csc(NC(=O)CSc3nnnn3C)n2)cc1OC	none (no result: TLR4-MyD88 BLA)
Cn1c(CNC(=O)c2ccc(Cl)cc2)nnc1SCC(=O)Nc1sc2c(c1C#N)CCCC2	MC4R ag barr 17 | MC4R barr conf inactive | MOR-DOR barr ag inactive

Bioassay records: PubChem BioAssay, The Scripps Research Institute Molecular Screening Center
